Reference: ChEMBL document CHEMBL1122207, “Antitumor agents. 2. Bisguanylhydrazones of anthracene-9,10-dicarboxaldehydes” (1982)

Experiments:
Format in all cases: functional
Mus musculus [1] = assay: Percent increase in median life span of BDF1 mice with B-16 melanoma at dose 6.00 mg/kg administered intraperitoneally; settings: BDF1, B16, ip, route intraperitoneal
In short: (§1)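 BDF1 mice were implanted ip with a homogenate from 0.05 g of B-16 melanoma. Ip dosing ran on days 1-9, starting 24 h after implant, in dose-response studies following NCI protocols. The read-out was percent increase in life span (ILS). T/C ≥125% was taken as significant.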

Mus musculus [2] = organism: Mus musculus; assay: Anticancer activity measured as the number of survivors of the total treated mice with P-388 leukemia at 30 days.
In short: (§2)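 BDF1 or CDF1 mice given 10^6 ascitic P-388 leukemia cells ip, then treated ip on days 1, 5 and 9. Cures are survivors over total treated at 30 days.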

Mus musculus [3] = assay: Percent increase in median life span of BDF1 mice with P-388 leukemia at dose 25 mg/kg administered intraperitoneally; settings: BDF1, P388, ip, route intraperitoneal
Mus musculus [4] = organism: Mus musculus; assay: Number of survivors of the total treated mice with B-16 melanoma, at 60 days.
In short: (§3)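 BDF1 mice were implanted ip with a homogenate from 0.05 g of B-16 melanoma and dosed ip on days 1-9. Cures are survivors over total at 60 days.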

Mus musculus [5] = assay: Percent increase in median life span of BDF1 mice with P-388 leukemia at dose 12.5 mg/kg administered intraperitoneally; settings: BDF1, P388, ip, route intraperitoneal
Mus musculus [6] = organism: Mus musculus; assay: Cures is the number of survivors of the total treated mice (6) with P-388 leukemia, at 60 days.
Mus musculus [7] = assay: Percent increase in median life span of BDF1 mice with B-16 melanoma at dose 6 mg/kg administered intraperitoneally; settings: BDF1, B16, ip, route intraperitoneal; in short: as §1
Mus musculus [8] = assay: Percent increase in median life span of BDF1 mice with P-388 leukemia at dose 50 mg/kg administered intraperitoneally; settings: BDF1, P388, ip, route intraperitoneal
Mus musculus [9] = assay: Percent increase in median life span of BDF1 mice with P-388 leukemia administered intraperitoneally
Mus musculus [10] = assay: Percent increase in median life span of BDF1 mice with P-388 leukemia at dose 6.25 mg/kg administered intraperitoneally; settings: BDF1, P388, ip, route intraperitoneal
Mus musculus [11] = assay: Percent increase in median life span of BDF1 mice with B-16 melanoma at dose 50 mg/kg administered intraperitoneally; settings: BDF1, B16, ip, route intraperitoneal; in short: as §1
Mus musculus [12] = assay: Percent increase in median life span of BDF1 mice with P-388 leukemia at dose 100 mg/kg administered intraperitoneally; settings: BDF1, P388, ip, route intraperitoneal
Mus musculus [13] = organism: Mus musculus; assay: Cures is the number of survivors of the total treated mice (10) with B-16 melanoma, at 60 days.; in short: as §3
Mus musculus [14] = assay: Percent increase in median life span of BDF1 mice with B-16 melanoma at dose 3.1 mg/kg administered intraperitoneally; settings: BDF1, B16, ip, route intraperitoneal; in short: as §1
Mus musculus [15] = organism: Mus musculus; assay: Cures is the number of survivors of the total treated mice (12) with P-388 leukemia, at 30 days.; in short: as §2
Mus musculus [16] = organism: Mus musculus; assay: Cures is the number of survivors of the total treated mice (6) with P-388 leukemia, at 30 days.; in short: as §2
Mus musculus [17] = assay: Percent increase in median life span of BDF1 mice with B-16 melanoma at dose 3 mg/kg administered intraperitoneally; settings: BDF1, B16, ip, route intraperitoneal; in short: as §1
Mus musculus [18] = assay: Percent increase in median life span of BDF1 mice with B-16 melanoma at dose 12 mg/kg administered intraperitoneally; settings: BDF1, B16, ip, route intraperitoneal; in short: as §1
Mus musculus [19] = assay: Percent increase in median life span of BDF1 mice with P-388 leukemia at dose 3.1 mg/kg administered intraperitoneally; settings: BDF1, P388, ip, route intraperitoneal
Mus musculus [20] = assay: Percent increase in median life span of BDF1 mice with B-16 melanoma at dose 6.25 mg/kg administered intraperitoneally; settings: BDF1, B16, ip, route intraperitoneal; in short: as §1
Mus musculus [21] = assay: Percent increase in median life span of BDF1 mice with B-16 melanoma administered intraperitoneally; in short: as §1
Mus musculus [22] = assay: Percent increase in median life span of BDF1 mice with B-16 melanoma at dose 1.5 mg/kg administered intraperitoneally; settings: BDF1, B16, ip, route intraperitoneal; in short: as §1
Mus musculus [23] = assay: Percent increase in median life span of BDF1 mice with B-16 melanoma at dose 12.5 mg/kg administered intraperitoneally; settings: BDF1, B16, ip, route intraperitoneal; in short: as §1

CN(C)CCCCC/N=C(\S)N/N=C/c1c2ccccc2c(/C=N/N/C(S)=N/CCCCCN(C)C)c2ccccc12.Cl.Cl
ILS at 6 mg/kg (Mus musculus [1]): 97% | Cures (Mus musculus [2]): 0 | ILS at 25 mg/kg (Mus musculus [3]): 48% | Cures (Mus musculus [4]): 0

C(=N\NC1=NCCN1)/c1c2ccccc2c(/C=N/NC2=NCCN2)c2c1ccc1ccccc12.Cl.Cl
ILS at 12.5 mg/kg (Mus musculus [5]): 90% | Cures (Mus musculus [6]): 1 | Cures (Mus musculus [4]): 0

Cl.Cl.N=C(N/N=C/c1c2ccccc2c(/C=N/NC(=N)Nc2ccccc2)c2ccccc12)Nc1ccccc1
ILS at 6 mg/kg (Mus musculus [7]): 50% | ILS at 50 mg/kg (Mus musculus [8]): 67% | Cures (Mus musculus [2]): 0 | Cures (Mus musculus [4]): 0

CN(C)c1ccc(N/C(S)=N/N=C/c2c3ccccc3c(/C=N/N=C(/S)Nc3ccc(N(C)C)cc3)c3ccccc23)cc1
ILS (Mus musculus [9]): 0%

CN(C)CCC/N=C(\S)N/N=C/c1c2ccccc2c(/C=N/N/C(S)=N/CCCN(C)C)c2ccccc12.Cl.Cl
ILS at 6 mg/kg (Mus musculus [1]): 77% | Cures (Mus musculus [2]): 0 | ILS at 6.25 mg/kg (Mus musculus [10]): 100% | Cures (Mus musculus [4]): 0

Cl.Cl.S=C(NCCCN1CCOCC1)N/N=C/c1c2ccccc2c(/C=N/NC(=S)NCCCN2CCOCC2)c2ccccc12
ILS at 50 mg/kg (Mus musculus [11]): 75% | ILS at 100 mg/kg (Mus musculus [12]): 53% | Cures (Mus musculus [2]): 0 | Cures (Mus musculus [4]): 0

COCC/N=C(\S)N/N=C/c1c2ccccc2c(/C=N/N/C(S)=N/CCOC)c2ccccc12
ILS (Mus musculus [9]): 0%

Cl.Cl.Fc1ccc2c(/C=N/NC3=NCCN3)c3ccccc3c(/C=N/NC3=NCCN3)c2c1
Cures (Mus musculus [13]): 4 | ILS at 3.1 mg/kg (Mus musculus [14]): 183% | Cures (Mus musculus [15]): 3 | ILS at 6.25 mg/kg (Mus musculus [10]): 123%

Cl.Cl.N=C(N)N/N=C/c1c2ccccc2c(/C=N/N=C(N)N)c2ccccc12
Cures (Mus musculus [16]): 3 | ILS at 25 mg/kg (Mus musculus [3]): 132% | Cures (Mus musculus [4]): 0 | ILS at 3 mg/kg (Mus musculus [17]): 67%

Br.Br.CN(/N=C/c1c2ccccc2c(/C=N/N(C)C(=N)N)c2ccccc12)C(=N)N
ILS at 12.5 mg/kg (Mus musculus [5]): 91% | ILS at 6 mg/kg (Mus musculus [7]): 50% | Cures (Mus musculus [2]): 0 | Cures (Mus musculus [4]): 0

CN(/N=C/c1c2ccccc2c(/C=N/N(C)C2=NCCN2)c2ccccc12)C1=NCCN1
Cures (Mus musculus [16]): 1 | ILS at 6.25 mg/kg (Mus musculus [10]): 124% | Cures (Mus musculus [4]): 0 | ILS at 3 mg/kg (Mus musculus [17]): 95%

Cl.Cl.Fc1cccc2c(/C=N/NC3=NCCN3)c3c(F)cccc3c(/C=N/NC3=NCCN3)c12
Cures (Mus musculus [13]): 5 | ILS at 50 mg/kg (Mus musculus [11]): 194% | Cures (Mus musculus [16]): 1 | ILS at 100 mg/kg (Mus musculus [12]): 140%

CC(C)N(CC/N=C(\S)N/N=C/c1c2ccccc2c(/C=N/N/C(S)=N/CCN(C(C)C)C(C)C)c2ccccc12)C(C)C.Cl.Cl
ILS at 100 mg/kg (Mus musculus [12]): 53% | Cures (Mus musculus [2]): 0

C(=N\NC1=NCCCN1)/c1c2ccccc2c(/C=N/NC2=NCCCN2)c2ccccc12.Cl.Cl
Cures (Mus musculus [15]): 1 | ILS at 12.5 mg/kg (Mus musculus [5]): 82% | ILS at 12 mg/kg (Mus musculus [18]): 106% | Cures (Mus musculus [4]): 0

Cl.Cl.Fc1cccc2c(/C=N/NC3=NCCN3)c3ccccc3c(/C=N/NC3=NCCN3)c12
Cures (Mus musculus [13]): 1 | ILS at 3.1 mg/kg (Mus musculus [14]): 100% | ILS at 3.1 mg/kg (Mus musculus [19]): 115% | Cures (Mus musculus [2]): 0

C(=N\NC1=NCCN1)/c1c2ccccc2c(/C=N/NC2=NCCN2)c2cc3ccccc3cc12.Cl.Cl
Cures (Mus musculus [13]): 1 | ILS at 12.5 mg/kg (Mus musculus [5]): 91% | ILS at 6.25 mg/kg (Mus musculus [20]): 136% | Cures (Mus musculus [2]): 0

CC(C)(C)c1ccc2c(/C=N/NC3=NCCN3)c3ccccc3c(/C=N/NC3=NCCN3)c2c1.Cl.Cl
ILS (Mus musculus [21]): 0% | ILS (Mus musculus [9]): 0% | Cures (Mus musculus [2]): 0 | Cures (Mus musculus [4]): 0

CN1CCCN=C1N/N=C/c1c2ccccc2c(/C=N/NC2=NCCCN2C)c2ccccc12.Cl.Cl
Cures (Mus musculus [16]): 1 | ILS at 1.5 mg/kg (Mus musculus [22]): 80% | ILS at 6.25 mg/kg (Mus musculus [10]): 148% | Cures (Mus musculus [4]): 0

C/N=C(\NC)N/N=C/c1c2ccccc2c(/C=N/N/C(=N/C)NC)c2ccccc12
Cures (Mus musculus [16]): 1 | ILS at 6.25 mg/kg (Mus musculus [10]): 118% | Cures (Mus musculus [4]): 0 | ILS at 3 mg/kg (Mus musculus [17]): 111%

CN(C)C(=N)N/N=C/c1c2ccccc2c(/C=N/N=C(\N)N(C)C)c2cc(Cl)ccc12.Cl.Cl
ILS at 12.5 mg/kg (Mus musculus [5]): 82% | ILS at 6 mg/kg (Mus musculus [7]): 39% | Cures (Mus musculus [2]): 0 | Cures (Mus musculus [4]): 0

C(=N\NC1=NCCN1)/C1c2ccccc2C(/C=N/NC2=NCCN2)c2ccccc21.Cl.Cl (stereo unspecified)
ILS at 12.5 mg/kg (Mus musculus [5]): 72% | ILS at 12.5 mg/kg (Mus musculus [23]): 100% | Cures (Mus musculus [4]): 0

Cl.Cl.Clc1cccc2c(/C=N/NC3=NCCN3)c3ccccc3c(/C=N/NC3=NCCN3)c12
Cures (Mus musculus [13]): 3 | Cures (Mus musculus [16]): 3 | ILS at 1.5 mg/kg (Mus musculus [22]): 153% | ILS at 6.25 mg/kg (Mus musculus [10]): 186%

Cc1ccc2c(/C=N/NC3=NCCN3)c3ccccc3c(/C=N/NC3=NCCN3)c2c1Cl.Cl.Cl
Cures (Mus musculus [13]): 4 | ILS at 12.5 mg/kg (Mus musculus [5]): 130% | ILS at 12.5 mg/kg (Mus musculus [23]): 220% | Cures (Mus musculus [2]): 0

Cl.Cl.Fc1ccc2c(/C=N/NC3=NCCN3)c3cc(F)ccc3c(/C=N/NC3=NCCN3)c2c1
Cures (Mus musculus [13]): 1 | ILS at 3.1 mg/kg (Mus musculus [14]): 111% | ILS at 3.1 mg/kg (Mus musculus [19]): 135% | Cures (Mus musculus [16]): 1
